Our source for the inhibition and IC50 values is ChEMBL document CHEMBL3351328.

Assay [1] concerns the target Inosine-5'-monophosphate dehydrogenase 2 (Homo sapiens) (UniProt P12268). Put plainly: Inhibition of human IMPDH2 assessed as reduction in NADH production at 5 uM.
Assay [2] deals with T1, Inosine-5'-monophosphate dehydrogenase (Cryptosporidium parvum, UniProt Q8T6T2).
T1 sequence (Q8T6T2 whole entry): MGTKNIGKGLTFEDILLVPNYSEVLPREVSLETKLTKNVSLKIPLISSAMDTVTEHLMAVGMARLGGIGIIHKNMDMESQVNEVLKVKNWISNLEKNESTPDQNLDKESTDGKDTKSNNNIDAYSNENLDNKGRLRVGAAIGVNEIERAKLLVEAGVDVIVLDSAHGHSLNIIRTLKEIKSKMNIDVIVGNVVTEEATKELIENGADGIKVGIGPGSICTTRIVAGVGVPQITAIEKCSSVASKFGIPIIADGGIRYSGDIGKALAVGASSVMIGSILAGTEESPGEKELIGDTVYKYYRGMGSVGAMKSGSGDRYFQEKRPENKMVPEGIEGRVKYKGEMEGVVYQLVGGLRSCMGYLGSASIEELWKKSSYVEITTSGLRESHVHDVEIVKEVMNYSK
Put plainly: Inhibition of Cryptosporidium parvum IMPDH assessed as reduction in NADH production. The gist of the method:
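Purified expressed CpIMPDH enzyme; activity followed by NADH production. IC50 taken as the average of three independent experiments unless otherwise noted.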

Chain of Inosine-5'-monophosphate dehydrogenase 2 (Homo sapiens) (P12268 2-514 limits assumed): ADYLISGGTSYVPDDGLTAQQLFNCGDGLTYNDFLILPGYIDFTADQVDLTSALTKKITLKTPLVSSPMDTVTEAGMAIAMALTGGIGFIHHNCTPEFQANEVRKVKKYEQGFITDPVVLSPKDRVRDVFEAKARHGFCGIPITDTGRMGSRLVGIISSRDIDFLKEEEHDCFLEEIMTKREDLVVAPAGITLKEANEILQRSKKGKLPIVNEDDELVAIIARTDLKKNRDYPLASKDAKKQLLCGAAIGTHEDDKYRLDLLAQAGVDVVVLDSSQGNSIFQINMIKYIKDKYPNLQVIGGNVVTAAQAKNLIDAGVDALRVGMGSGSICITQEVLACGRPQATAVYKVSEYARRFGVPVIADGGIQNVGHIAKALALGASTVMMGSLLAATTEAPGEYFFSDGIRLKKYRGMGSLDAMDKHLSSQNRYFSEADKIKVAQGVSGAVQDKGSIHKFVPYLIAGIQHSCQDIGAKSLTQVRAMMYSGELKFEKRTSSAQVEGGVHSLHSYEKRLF

One may read the inhibition as the relative decrease from the control value, in per cent. As usually defined, the IC50 is the concentration that inhibits the measured activity by half. As for `O=C(Cn1ncc2c(=O)oc3ccccc3c21)Nc1ccc2cc[nH]c2c1`, the inhibition in assay [1] was less than 20%. For the same compound, the IC50 in assay [2] came out at 120 nM.
For the compound `O=C(Cn1ncc2c(=O)oc3ccccc3c21)Nc1cccc(Cl)c1`, the IC50 in assay [2] is more than 5000 nM.
As to `COc1cccc(NC(=O)Cn2ncc3c(=O)oc4ccccc4c32)c1`, in assay [2], the IC50 amounted to 1500 nM.
For `COc1cc(NC(=O)C(C)n2ncc3c(=O)oc4ccccc4c32)ccc1Cl` (stereo unspecified), the inhibition in assay [1] was less than 20%. Also, the IC50 in assay [2] is 63 nM.
`O=C(Cn1ncc2c(=O)oc3ccccc3c21)Nc1ccc(Cl)c(Cl)c1`: the inhibition in assay [1] was less than 20%. In addition, the IC50 in assay [2] was 44 nM.
The like results for `COc1cc(NC(=O)Cn2ncc3c(=O)oc4ccccc4c32)ccc1Cl` were, in that order, less than 20% and 20 nM.
As for `COc1ccc(NC(=O)Cn2ncc3c(=O)oc4ccccc4c32)cc1OC`, the IC50 in assay [2] worked out at 2500 nM.
As to `O=C(Cn1ncc2c(=O)oc3ccccc3c21)Nc1ccc2ccccc2c1`, the inhibition in assay [1] was less than 20%. For the same compound, the IC50 in assay [2] came out at 67 nM.
For the compound `O=C(Cn1ncc2c(=O)oc3ccccc3c21)Nc1ccc(Cl)cc1Cl`, in assay [2], the IC50 was more than 5000 nM.
On the same count and under the same terms, under `O=C(Cn1ncc2c(=O)oc3ccccc3c21)Nc1ccc2[nH]cnc2c1` stands 2500 nM.
`COc1cc(NC(=O)Cn2ncc3c2-c2ccccc2OC3)ccc1Cl`: the inhibition in assay [1] was less than 20%. Further, the IC50 in assay [2] was found to be 70 nM.
As for `COc1cc(NC(=O)Cn2ncc3c(=O)oc4cc(C)ccc4c32)ccc1Cl`, the IC50 in assay [2] is 2000 nM.
On to `O=C(Cn1ncc2c(=O)oc3ccccc3c21)Nc1ccc2c(c1)OCCO2`, for which the inhibition in assay [1] is less than 20%. In addition, in assay [2], the IC50 was 190 nM.
For the compound `O=C(Cn1ncc2c(=O)oc3ccccc3c21)Nc1ccccc1Cl`, the IC50 in assay [2] was more than 5000 nM.
For `COc1cc(N(C)C(=O)Cn2ncc3c(=O)oc4ccccc4c32)ccc1Cl`, the IC50 in assay [2] is more than 5000 nM.
The same measure, in the same setting: to `O=C(Cn1ncc2c(=O)oc3ccccc3c21)Nc1ccc2[nH]ccc2c1` belongs more than 5000 nM.
For the compound `O=C(Cn1ncc2c(=O)oc3ccccc3c21)Nc1ccc(F)cc1`, in assay [1], the inhibition is less than 20%. In assay [2], the IC50 came out at 460 nM.
Turning to `O=C(Cn1ncc2c(=O)oc3ccccc3c21)Nc1ccc(C(F)(F)F)cc1`, the inhibition in assay [1] is less than 20%. Also, the IC50 in assay [2] was 580 nM.
As for `O=C(Cn1ncc2c(=O)oc3ccccc3c21)Nc1ccc2ncccc2c1`, in assay [1], the inhibition was less than 20%. In addition, in assay [2], the IC50 was 80 nM.
The corresponding values for `COc1cc(NC(=O)Cn2ncc3c2-c2ccccc2CC3)ccc1Cl` are less than 20% and 100 nM.
